# Test results reported in ChEMBL document CHEMBL2029296 (J Med Chem, 2012).
# Activity calls are given as the source filed them. The rule behind the calls is not given here.
# What was measured:
# [1] = target: T1, Adenosine receptor A2b (Homo sapiens) (UniProt P29275); assay: Antagonist activity at A2B receptor in human Caco2 cells assessed as reversal of NECA-induced cell death at 0.1 to 50 nM after 24 hrs by MTS assay; assay type: functional, cell-based; conditions: Caco-2
# T1 sequence (whole entry): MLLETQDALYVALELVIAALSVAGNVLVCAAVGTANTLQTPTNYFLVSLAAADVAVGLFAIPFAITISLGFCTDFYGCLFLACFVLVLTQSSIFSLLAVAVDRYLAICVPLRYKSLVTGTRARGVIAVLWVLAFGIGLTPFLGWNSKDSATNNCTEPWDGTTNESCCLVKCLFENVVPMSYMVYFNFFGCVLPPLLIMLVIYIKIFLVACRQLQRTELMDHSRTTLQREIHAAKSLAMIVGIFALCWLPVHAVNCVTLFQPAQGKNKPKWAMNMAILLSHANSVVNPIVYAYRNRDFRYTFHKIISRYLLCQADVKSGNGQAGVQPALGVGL
# How it was run: (§1)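 Caco-2 cells grown in DMEM with 10% FBS, 2 mM L-glutamine and penicillin/streptomycin at 37 °C, 5% CO2, seeded at 5000 cells/well. Next day, antagonist (0.1–50 nM) added, alone or 5 min before 100 nM NECA, for 24 h. Viability read by MTS formazan absorbance at 490 nm. Background subtracted, expressed as % untreated control, duplicate or triplicate, ≥3 experiments.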
# Adenosine receptor A1 = target: T2, Adenosine receptor A1 (Homo sapiens, UniProt P30542); assay: Displacement of [3H]DPCPX from human A1 adenosine receptor expressed in CHO cell membrane; assay type: cell membranes
# T2 sequence (P30542 whole entry): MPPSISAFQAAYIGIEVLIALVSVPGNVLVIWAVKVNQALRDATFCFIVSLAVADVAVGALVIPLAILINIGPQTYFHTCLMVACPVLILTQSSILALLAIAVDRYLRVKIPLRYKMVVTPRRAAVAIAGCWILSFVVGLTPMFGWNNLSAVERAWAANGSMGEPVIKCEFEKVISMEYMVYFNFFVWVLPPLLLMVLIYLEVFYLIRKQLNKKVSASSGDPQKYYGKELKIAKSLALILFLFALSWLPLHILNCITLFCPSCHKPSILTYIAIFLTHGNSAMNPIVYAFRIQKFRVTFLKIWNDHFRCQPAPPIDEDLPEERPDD
# [2] = target: T1, Adenosine receptor A2b (Homo sapiens); assay: Induction of A2B receptor-mediated cell viability of human Caco2 cells assessed as cell survival at 0.1 to 50 nM after 24 hrs by MTS assay; assay type: cell-based; conditions: Caco-2; how it was run: as §1
# Adenosine receptor A3 = target: T3, Adenosine receptor A3 (Homo sapiens, UniProt P0DMS8); assay: Displacement of [125I]AB-MECA from human A3 adenosine receptor expressed in CHO cell membrane; assay type: cell membranes
# T3 sequence (P0DMS8 whole entry): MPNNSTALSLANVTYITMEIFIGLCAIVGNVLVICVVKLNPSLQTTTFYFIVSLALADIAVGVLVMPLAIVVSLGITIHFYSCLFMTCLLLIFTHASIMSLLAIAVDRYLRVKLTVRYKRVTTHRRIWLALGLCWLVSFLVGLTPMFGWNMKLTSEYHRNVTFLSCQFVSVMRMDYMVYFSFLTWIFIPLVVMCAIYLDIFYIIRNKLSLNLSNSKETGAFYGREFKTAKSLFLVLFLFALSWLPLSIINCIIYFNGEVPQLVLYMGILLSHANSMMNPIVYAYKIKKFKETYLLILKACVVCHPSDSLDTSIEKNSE
# Adenosine receptor A2a = Adenosine receptor A2a (Homo sapiens, UniProt P29274); assay: Displacement of [3H]NECA from human A2A adenosine receptor expressed in CHO cell membrane; assay type: cell membranes
# Sequence of Adenosine receptor A2a (P29274 whole entry): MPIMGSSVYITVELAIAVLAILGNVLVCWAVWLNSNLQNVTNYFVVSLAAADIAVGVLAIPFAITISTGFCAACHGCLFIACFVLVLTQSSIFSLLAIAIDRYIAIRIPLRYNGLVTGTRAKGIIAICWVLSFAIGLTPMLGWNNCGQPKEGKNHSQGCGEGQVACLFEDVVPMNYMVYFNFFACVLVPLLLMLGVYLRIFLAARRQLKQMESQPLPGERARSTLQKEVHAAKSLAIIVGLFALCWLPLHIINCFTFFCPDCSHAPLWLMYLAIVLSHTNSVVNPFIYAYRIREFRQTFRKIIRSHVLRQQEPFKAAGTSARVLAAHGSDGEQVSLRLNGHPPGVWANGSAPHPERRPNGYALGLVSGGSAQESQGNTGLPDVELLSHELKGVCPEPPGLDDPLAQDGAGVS
# Adenosine receptor A2b = target: T4, Adenosine receptor A2b (Homo sapiens, UniProt P29275); assay: Antagonist activity at human A2B receptor expressed in CHO cells assessed as inhibition of NECA-mediated cAMP accumulation; assay type: functional, cell-based
# T4 sequence (P29275 whole entry): T1 sequence (whole entry)
# How it was run: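 hA2B-expressing CHO cells, 48 h after plating, were preincubated 15 min at 37 °C in DMEM with ADA 1 U/mL and Ro20-1724 20 μM. Antagonist (1 nM–10 μM) was added for 15 min at 37 °C, then 100 nM NECA. Reaction stopped with 0.4 N HCl, lysate neutralized with 4 N KOH, and cAMP measured by competitive protein binding.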
Ki (Adenosine receptor A1),Ki (Adenosine receptor A3),Ki (Adenosine receptor A2a),IC50 (Adenosine receptor A2b),SMILES,inhibition [1],Activity [2]
> 10000 nM,> 1000 nM,> 10000 nM,3.1 nM,O=c1c(-c2ccccc2)nnc2n(-c3ccccc3)c3ccc(Cl)cc3n12,Active,inactive
> 10000 nM,> 1000 nM,15.8 nM,5.34 nM,O=c1c(-c2ccco2)nnc2n(CCc3ccccc3)c3ccccc3n12,,
728 nM,> 1000 nM,,1.4 nM,Oc1c(-c2ccccc2)nnc2nc3ccccc3n12,Active,inactive
> 10000 nM,328 nM,> 10000 nM,2.5 nM,O=c1c(-c2ccccc2)nnc2n(CCc3ccccc3)c3ccccc3n12,Active,inactive
299 nM,> 1000 nM,> 10000 nM,54.3 nM,O=c1c(-c2ccccc2)nnc2n(Cc3ccccc3)c3ccccc3n12,,
83 nM,> 1000 nM,> 10000 nM,15 nM,O=c1c(-c2ccccc2)nnc2n(-c3ccccc3)c3ccccc3n12,,
> 10000 nM,> 1000 nM,3280 nM,3200 nM,O=c1c(-c2ccco2)nnc2n(-c3ccccc3)c3ccccc3n12,Active,
62 nM,> 1000 nM,> 10000 nM,58 nM,Cn1c2ccccc2n2c(=O)c(-c3ccccc3)nnc12,,
1360 nM,> 1000 nM,> 10000 nM,2.42 nM,O=c1c(-c2ccccc2)nnc2n(-c3ccc(Cl)cc3)c3ccccc3n12,Active,inactive
> 10000 nM,> 1000 nM,156 nM,10 nM,O=c1c(-c2ccco2)nnc2n(Cc3ccccc3)c3ccccc3n12,,
25 nM,> 1000 nM,,15.3 nM,Oc1c(-c2ccco2)nnc2nc3ccccc3n12,,
211 nM,> 1000 nM,2610 nM,20.4 nM,Cn1c2ccccc2n2c(=O)c(-c3ccco3)nnc12,,
> 10000 nM,> 1000 nM,> 10000 nM,7850 nM,O=c1c(-c2ccco2)nnc2n(-c3ccccc3)c3ccc(Cl)cc3n12,Active,
> 10000 nM,702 nM,50.6 nM,2.11 nM,O=c1c(-c2ccco2)nnc2n(-c3ccc(Cl)cc3)c3ccccc3n12,Active,inactive
